TRPC4 agonist – activators of mouse TRPC4 channel, primary screen, Fluo4 calcium, HEK293 TRPC4beta/mu-opioid cells. Short transient receptor potential channel 4 (Mus musculus), Q9QUQ5. Fluo4 calcium fluorescence; hits give high values. B-score at 10 µM. actives 0.49% (n = 310,000);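 active = B-score above 5 SD of library B-scores, and initial fluorescence ratio not above library mean plus 5 SD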;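 also: positive B-score marks a calcium rise read as TRPC4 activation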
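Assay system: HEK293 stable line with TRPC4beta plus mu-opioid receptor; schedule: 45 min room-temperature Fluo4 loading, 110 s read; technique: kinetic Fluo4 calcium fluorescence; evaluation: integrated baseline-normalised fluorescence ratio, converted to per-well B score; controls: buffer (low) and maximal DAMGO (high)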
TRPC6 activator – mouse TRPC6 channel activators, primary screen, cell-based, HEK293, membrane potential dye; Short transient receptor potential channel 6 (Mus musculus), Q61143; HEK293-TRPC6 membrane potential dye fluorescence; hits give high values; B-score at 10 µM; actives 0.13% (n = 310,000); AID 2550, 2010;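 active = B-score of the integrated fluorescence ratio above library mean plus 3 SD, and starting fluorescence ratio within library mean plus 5 SD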;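 also: higher score means more depolarization so channel activation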
TRPC6 inh – mouse TRPC6 channel inhibitors, primary screen, cell-based, HEK293, membrane potential dye; B-score at 10 µM; actives 1.1% (n = 310,000); AID 2553, 2010; ACh-evoked depolarization; hits give low values;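 active = B-score under library mean minus 3 SD, initial fluorescence not abnormally high, positive integrated signal ratio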;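 also: B-score derived from integrated fluorescence ratio over the kinetic read; more negative B-score means stronger inhibition of depolarization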
DSG3 Ab inh – inhibitors of pemphigus antibody binding to DSG3, primary screen, biochemical, bead-based, flow cytometry, scFv-GFP; actives 0.48% (n = 310,000); AID 588358, 2011; Desmoglein-3 (Homo sapiens), P32926; binding (percent of control), % at 10 µM; DSG3-coupled beads, scFv-anti-DSG3-GFP binding; hits give low values;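 active = binding more than 3 SD below its plate's average and above zero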;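 also: hits lower antibody fragment binding to DSG3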
TRPC4 potent – positive allosteric modulators of TRPC4, primary screen, cell-based, mouse TRPC4beta, HEK293 mu-opioid, Fluo-4 calcium | Short transient receptor potential channel 4 (Mus musculus), Q9QUQ5 | DAMGO EC20, Fluo-4 Ca2+ flux; hits give high values | B-score at 10 µM | actives 0.42% (n = 310,000);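 active = B-score of calcium response area above 5 SD of library B-scores, with initial fluorescence ratio within 5 SD of library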;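 also: B-score of integrated fluorescence ratio over time as area under calcium response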
TRPC4 block – inhibitors of mouse TRPC4 channel, primary screen, Fluo4 calcium, HEK293 TRPC4beta/mu-opioid cells; DAMGO-evoked Fluo4 calcium flux; hits give low values; Short transient receptor potential channel 4 (Mus musculus), Q9QUQ5; B-score at 10 µM; actives 0.39% (n = 300,000);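 active = B-score over 3 SD under the library average, no early fluorescence shift, positive overall ratio signal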
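material = TRPC4beta/mu-opioid receptor HEK293 cell line | probe or stimulus = sequential submaximal and maximal DAMGO stimulation | compound dosing = one concentration per compound | measured by = Fluo4 Ca2+ flux fluorescence | evaluation = integrated fluorescence ratio relative to baseline, converted to per-well B score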
HEK293 MPD ctr – parental HEK293 membrane potential modulation, confirmation, counter-screen for TRPC6 modulator project, cell-based; shares compounds with TRPC6 inh; membrane potential dye fluorescence; membrane potential signal change, % at 10 µM; actives 51% (n = 2,400); AID 488924, 2010;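 active = membrane potential signal moves up or down beyond 5 SD from buffer-only wells, on both duplicate plates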
HEK293 MPD ctr 2 – second counter-screen for TRPC6 modulators: effect in parental HEK293 cells; membrane potential dye fluorescence; after compound, maximal acetylcholine stimulation; actives 14% (n = 2,400); shares compounds with TRPC6 inh; inhibition, % at 10 µM;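 active = membrane potential signal drops by more than 5 SD from the mean control signal, in both duplicate plates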;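 also: plate controls were acetylcholine ECmax control wells for no effect and buffer only wells for full effect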
TRPC4/MOR mod – TRPC4 modulation by TRPC6 hit compounds, confirmation, selectivity assay for TRPC6 modulator project, cell-based, HEK293 TRPC4/mu-opioid, membrane potential dye, mouse; AID 488927, 2010; shares compounds with TRPC6 inh; membrane potential fluorescence; percent change from control (negative = decrease, positive = increase), % at 10 µM; actives 69% (n = 2,400);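 active = membrane potential signal moved up or down beyond 5 SD of buffer control wells, in both duplicate plates, actives on both sides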;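 also: plate controls were assay buffer wells for no effect and DAMGO maximal-effect wells for full effect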
TRPC4 ctr inh 2 – second selectivity test of TRPC6 modulators against mouse TRPC4; AID 488928; HEK293 TRPC4/mu-opioid, membrane potential dye fluorescence; stimulated with maximal-effect DAMGO; shares compounds with TRPC6 inh; inhibition, % at 10 µM; actives 55% (n = 2,400);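 active = drop in membrane potential signal beyond 5 SD of the control wells in both duplicate plates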;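 also: TRPC4 counter screen for TRPC6 hits run under conditions tuned for TRPC6 not TRPC4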
TRPC6 inh conf – mouse TRPC6 channel inhibitors, confirmation, HEK293 cells, membrane potential dye, duplicate | shares compounds with TRPC6 inh | ACh-evoked depolarization | inhibition, % at 10 µM | actives 43% (n = 3,300) | AID 488960, 2010;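 active = fluorescence ratio falls more than 5 SD below the full-stimulation control mean, in both duplicate runs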;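 also: integrated fluorescence ratio of peak minus minimum over baseline after agonist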
TRPC6 act conf – mouse TRPC6 channel activators, confirmation, HEK293 cells, membrane potential dye, duplicate; shares compounds with TRPC6 inh; HEK293-TRPC6 membrane potential dye fluorescence, FDSS; actives 11% (n = 2,800); activation, % at 10 µM;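 active = ratio signal rise beyond 5 SD above unstimulated control wells' mean, seen in both duplicate runs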;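 also: plate controls were buffer EC0 wells for no effect and acetylcholine ECmax response for full effect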
* marks the source's active call; other numbers are inactive results. The list is not random: actives were taken first. Their share in the collection is about 2.5%.

For Cc1cc(NC(=O)c2c(C)noc2C)no1 the results were TRPC4 agonist inactive, TRPC6 activator inactive, TRPC6 inh inactive, DSG3 Ab inh 107.7, TRPC4 potent inactive and TRPC4 block inactive.
Screening CCCCCN(C(=O)CN1CCC(Cc2ccccc2)CC1)c1c(N)n(CCCC)c(=O)[nH]c1=O returned TRPC4 agonist inactive, TRPC6 activator inactive, TRPC6 inh inactive, DSG3 Ab inh 106.5, TRPC4 potent inactive and TRPC4 block inactive.
CN(C(=O)CCCN1CCCC1=O)C1CCCN(Cc2ccccc2F)C1 (configuration not stated) was read as TRPC4 agonist inactive, TRPC6 activator inactive, TRPC6 inh -5.06*, DSG3 Ab inh 97.3, TRPC4 potent inactive, TRPC4 block inactive, HEK293 MPD ctr inactive, HEK293 MPD ctr 2 inactive, TRPC4/MOR mod inactive, TRPC4 ctr inh 2 inactive, TRPC6 inh conf inactive and TRPC6 act conf inactive.
For Cc1csc(NC(=O)CCCC(=O)c2ccccc2)n1 the results were TRPC4 agonist inactive, TRPC6 activator inactive, TRPC6 inh inactive, DSG3 Ab inh 110.3, TRPC4 potent inactive and TRPC4 block inactive.
`Cc1cccc(OCC(O)CN2CCNCC2)c1` (configuration not stated) gave TRPC4 agonist inactive, TRPC6 activator inactive, TRPC6 inh inactive, DSG3 Ab inh 119.7, TRPC4 potent inactive and TRPC4 block inactive.
`CC(C)(C)NC(=O)Cn1nnc(-c2ccccc2NC(=O)c2ccco2)n1` gave TRPC4 agonist inactive, TRPC6 activator inactive, TRPC6 inh inactive, DSG3 Ab inh 92.2, TRPC4 potent inactive and TRPC4 block inactive.
For CCc1ccccc1NC(=O)C1CCN(S(=O)(=O)c2ccc3c(c2)N(C(C)=O)CCO3)CC1 the results were TRPC4 agonist inactive, TRPC6 activator inactive, TRPC6 inh inactive, TRPC4 potent inactive and TRPC4 block inactive.
CCN(CC)CCNC(=S)NC(=O)c1cn(-c2ccccc2)nc1-c1ccc(OC)cc1 was read as TRPC4 agonist inactive, TRPC6 activator inactive, TRPC6 inh -5.06*, DSG3 Ab inh 110.9, TRPC4 potent inactive, TRPC4 block inactive, HEK293 MPD ctr inactive, HEK293 MPD ctr 2 inactive, TRPC4/MOR mod inactive, TRPC4 ctr inh 2 58.0%*, TRPC6 inh conf inactive and TRPC6 act conf inactive.
